Experimental data reported in ChEMBL document CHEMBL1121454, “Alkylating nucleosides. 4. Synthesis and cytostatic activity of chloro- and iodomethylpyrazole nucleosides” (1980).
Converted amounts (≈) assume the structure as drawn.

Legend:
Format in all cases: functional
Mus musculus [1] = experiment: Number of survivors on day 5 to that of number(7) of mice at 12.5 mg/kg ip in mice bearing ECA tumor was determined; conditions: route intraperitoneal
How it was run: (§1)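 Female ICR Swiss mice (19–22 g) given about 5 × 10⁵ Ehrlich ascites carcinoma cells ip from a 7-day donor tumour. Starting 24 h later, nine ip doses at 24-h intervals, suspended in 0.9% NaCl with 0.05% Tween 80, 0.4 mL per injection. Groups of 7 treated and 30 controls. Read-out is survivors on day 5 over mice started.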

Mus musculus [2] = experiment: Number of cures on day 30 in mice bearing ECA tumor at 50 mg/kg
How it was run: (§2)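 Ehrlich ascites carcinoma, about 5 × 10⁵ cells ip from a 7-day donor, in female ICR Swiss mice of 19–22 g. Nine ip doses at 24-h intervals from 24 h post-implant, in saline with 0.05% Tween 80, 0.4 mL. Groups of 7 treated, 30 controls; NCI protocols 1100/1200. Cures are survivors on day 30. 5-Fluorouracil 20 mg/kg/injection reference.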

Mus musculus [3] = experiment: Percent increase in median survival time of treated mice compared with controls at 50 mg/kg
How it was run: (§3)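 Ehrlich carcinoma ascites in female ICR Swiss mice (19–22 g), about 5 × 10⁵ cells ip, per NCI protocols 1100/1200. From 24 h after implant, nine daily ip doses in saline with 0.05% Tween 80 (0.4 mL). Groups of 7 treated and 30 controls; 5-fluorouracil 20 (mg/kg)/injection as positive control. T/C × 100 taken from median survival time against controls; evaluation on day 30.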

Mus musculus [4] = experiment: Number of survivors on day 5 to that of number(7) of mice at 25 mg/kg ip in mice bearing ECA tumor was determined; conditions: route intraperitoneal; how it was run: as §1
Mus musculus [5] = experiment: Number of survivors on day 5 to that of number(7) of mice at 50 mg/kg ip in mice bearing ECA tumor was determined; conditions: route intraperitoneal; how it was run: as §1
Mus musculus [6] = experiment: Percent increase in median survival time of treated mice compared with controls at 25 mg/kg; how it was run: as §3
HeLa = experiment: Cytostatic activity against HeLa cells; conditions: Homo sapiens, read-out: ED50 (the source's name)
How it was run: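 HeLa cells at 10⁵ cells/mL in minimal Eagle's medium with 10% fetal calf serum, left 2–3 h at 37 °C in Leighton tubes to attach. Compound added as suspension in sterile saline with 0.05% Tween 80, 10% of final volume. Incubated 72 h at 37 °C. Growth from cell protein by Oyama–Eagle colorimetry; ED50 in μg/mL. 6-Mercaptopurine positive control.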

Mus musculus [7] = experiment: Difference in weight on day 5 in mice bearing ECA tumor at 50 mg/kg
How it was run: (§4)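 Female ICR Swiss mice, 19–22 g, given about 5 × 10⁵ Ehrlich ascites cells ip from a 7-day donor. Starting 24 h later, nine daily ip doses suspended in 0.9% NaCl with 0.05% Tween 80, 0.4 mL. Groups of 7 treated, 30 controls, per NCI protocols 1100/1200. Value is weight difference (g) between test and control animals.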

Mus musculus [8] = experiment: Difference in weight on day 5 in mice bearing ECA tumor at 12.5 mg/kg; how it was run: as §4
Mus musculus [9] = experiment: Percent increase in median survival time of treated mice compared with controls at 12.5 mg/kg; how it was run: as §3
Mus musculus [10] = experiment: Number of cures on day 30 in mice bearing ECA tumor at 12.5 mg/kg; how it was run: as §2
Mus musculus [11] = experiment: Difference in weight on day 5 in mice bearing ECA tumor at 25 mg/kg; how it was run: as §4
Mus musculus [12] = experiment: Number of cures on day 30 in mice bearing ECA tumor at 25 mg/kg; how it was run: as §2

Structure (SMILES): CC(=O)OC[C@H]1O[C@@H](n2nc(C(N)=O)cc2CI)[C@H](OC(C)=O)[C@@H]1OC(C)=O
- Survivors (Mus musculus [1]): 7
- Cures (Mus musculus [2]): 1
- T/C (Mus musculus [3]): 100%
- Survivors (Mus musculus [4]): 7
- Survivors (Mus musculus [5]): 7
- T/C (Mus musculus [6]): 141%
- EC50 (HeLa): 2 µg/mL (≈ 3.93 µM)
- Weight difference (Mus musculus [7]): -0.5
- Weight difference (Mus musculus [8]): 0.3
- T/C (Mus musculus [9]): 121%
- Cures (Mus musculus [10]): 2
- Weight difference (Mus musculus [11]): -0.25
- Cures (Mus musculus [12]): 4

Structure (SMILES): CC(=O)OC[C@H]1O[C@@H](n2nc(CI)cc2C(N)=O)[C@H](OC(C)=O)[C@@H]1OC(C)=O
- Survivors (Mus musculus [1]): 7
- T/C % (Mus musculus [3]): 63%
- Survivors (Mus musculus [4]): 7
- Survivors (Mus musculus [5]): 7
- T/C (Mus musculus [6]): 158%
- EC50 (HeLa): 1.5 µg/mL (≈ 2.95 µM)
- Weight difference (Mus musculus [7]): -0.6
- Weight difference (Mus musculus [8]): -0.6
- T/C (Mus musculus [9]): 131%
- Cures (Mus musculus [10]): 2
- Weight difference (Mus musculus [11]): -0.4
- Cures (Mus musculus [12]): 4

Structure (SMILES): CCOC(=O)c1cc(CCl)nn1C1O[C@@H](COC(C)=O)[C@H](OC(C)=O)[C@@H](OC(C)=O)[C@@H]1OC(C)=O (some centres not stated)
- EC50 (HeLa): 40 µg/mL (≈ 77.1 µM)

Structure (SMILES): CCOC(=O)c1cc(CCl)[nH]n1
- EC50 (HeLa): > 100 µg/mL

Structure (SMILES): CC(=O)OC[C@H]1OC(n2nc(CCl)cc2C(N)=O)[C@H](OC(C)=O)[C@@H](OC(C)=O)[C@@H]1OC(C)=O (some centres not stated)
- EC50 (HeLa): 12 µg/mL (≈ 24.5 µM)

Structure (SMILES): CC(=O)OC[C@@H]1OC(n2nc(CI)cc2C(N)=O)[C@@H](OC(C)=O)[C@H](OC(C)=O)[C@H]1OC(C)=O (some centres not stated)
- Cures (Mus musculus [2]): 4
- T/C (Mus musculus [3]): 176%
- Survivors (Mus musculus [4]): 7
- Survivors (Mus musculus [5]): 7
- T/C (Mus musculus [6]): 105%
- EC50 (HeLa): 2 µg/mL (≈ 3.44 µM)
- Weight difference (Mus musculus [7]): -0.3
- Weight difference (Mus musculus [11]): -0.1
- Cures (Mus musculus [12]): 1

Structure (SMILES): CCOC(=O)c1cc(CCl)nn1C1O[C@H](COC(C)=O)[C@@H](OC(C)=O)[C@H](OC(C)=O)[C@H]1OC(C)=O (some centres not stated)
- EC50 (HeLa): > 100 µg/mL

Structure (SMILES): CC(=O)OC[C@H]1O[C@@H](n2nc(CCl)cc2C(N)=O)[C@H](OC(C)=O)[C@@H]1OC(C)=O
- EC50 (HeLa): 26 µg/mL (≈ 62.2 µM)

Structure (SMILES): CC(=O)OC[C@H]1O[C@@H](n2nc(C(N)=O)cc2CCl)[C@H](OC(C)=O)[C@@H]1OC(C)=O
- EC50 (HeLa): 12 µg/mL (≈ 28.7 µM)

Structure (SMILES): CCOC(=O)c1cc(CCl)nn1[C@@H]1O[C@H](COC(C)=O)[C@@H](OC(C)=O)[C@H]1OC(C)=O
- EC50 (HeLa): 32 µg/mL (≈ 71.6 µM)

Structure (SMILES): NC(=O)c1cc(CI)[nH]n1
- EC50 (HeLa): > 100 µg/mL

Structure (SMILES): CCOC(=O)c1cc(CI)nn1C1O[C@@H](COC(C)=O)[C@H](OC(C)=O)[C@@H](OC(C)=O)[C@@H]1OC(C)=O (some centres not stated)
- EC50 (HeLa): 2.5 µg/mL (≈ 4.1 µM)

Structure (SMILES): CCOC(=O)c1cc(CI)nn1[C@@H]1O[C@H](COC(C)=O)[C@@H](OC(C)=O)[C@H]1OC(C)=O
- EC50 (HeLa): 5.5 µg/mL (≈ 10.2 µM)

Structure (SMILES): CCOC(=O)c1cc(CI)[nH]n1
- EC50 (HeLa): > 100 µg/mL

Structure (SMILES): NC(=O)c1cc(CCl)[nH]n1
- EC50 (HeLa): > 100 µg/mL

Structure (SMILES): CC(=O)OC[C@@H]1OC(n2nc(CCl)cc2C(N)=O)[C@@H](OC(C)=O)[C@H](OC(C)=O)[C@H]1OC(C)=O (some centres not stated)
- EC50 (HeLa): 18 µg/mL (≈ 36.7 µM)
